This is a sample that favours compounds with a hit; in the whole collection about 2.9% have one here.
ERAP1 inh = ERAP1 (human) enzyme inhibition. 0.15% of 340,000 active. inhibition, % at 10.7 µM. recombinant ERAP1, Leu-AMC fluorescence, 60 min. AID 652197. Q9NZ08;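 active = mean replicate inhibition of at least 30%, or all replicates individually reaching that 30% level; inactive = mean below 30% and not every replicate reaching it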;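 note: 0% = neutral control wells and 100% = L-leucinethiol positive control wells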
CAL PDZ FP-1 = blocks peptide binding to human CAL PDZ domain; Q9HD26; purified CAL PDZ, TMR-peptide fluorescence polarization, 1 h; inhibition, % at 20 µM; 0.02% of 330,000 active; AID 504414;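 active = highest replicate inhibition of at least 40%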;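 note: plate controls were DMSO neutral control wells for no effect and unlabeled competitor peptide control wells for full effect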
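material = purified tagged CAL PDZ domain construct (CerCALP) | buffer or medium = sodium phosphate/NaCl buffer pH 7.4 with TCEP, IgG, Thesit | reagent = TMR-labelled reporter peptide T*-PRC34 bound in PDZ groove | incubation = 1 h room-temperature incubation prior to read | measured by = fluorescence polarization (mP) | evaluation = percent inhibition from loss of millipolarization | control set = unlabelled peptide and DMSO controls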
SIRT5 inh = blocks human SIRT5 desuccinylation of peptide. Q9NXA8. Purified SirT5, succinyl-peptide AMC, trypsin-coupled fluorescence. inhibition, % at 15 µM. 1.1% of 330,000 active. AID 652115; in the data active = inhibition above about 15%
Target sequence (Q9NXA8 whole entry, looked up): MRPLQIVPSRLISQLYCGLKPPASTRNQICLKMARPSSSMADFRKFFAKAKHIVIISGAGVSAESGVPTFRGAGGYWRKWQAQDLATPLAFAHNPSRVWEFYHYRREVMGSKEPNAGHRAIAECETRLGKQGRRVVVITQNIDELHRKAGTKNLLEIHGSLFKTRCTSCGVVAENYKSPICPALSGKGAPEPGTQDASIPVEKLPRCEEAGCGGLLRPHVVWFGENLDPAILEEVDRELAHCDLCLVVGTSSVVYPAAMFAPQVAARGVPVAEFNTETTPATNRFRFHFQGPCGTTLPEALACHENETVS
S100A4 MyoIIA = blocks human S100A4 binding to myosin IIA peptide. P26447. S100A4/TAMRA-MyoIIA peptide fluorescence polarization. inhibition, % at 10.7 µM. 0.14% of 360,000 active;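 active = mean inhibition of at least 70% across replicates, with every replicate also reaching that level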
Target sequence (P26447 whole entry, looked up): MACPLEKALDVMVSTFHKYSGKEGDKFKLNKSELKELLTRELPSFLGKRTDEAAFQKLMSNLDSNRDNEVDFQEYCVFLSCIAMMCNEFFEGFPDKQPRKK
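assay system = human S100A4 monomer with TAMRA-labelled myosin IIA peptide | also added = labelled myosin peptide probe, 5 nM | incubation = 5 min between mix addition and reading | control set = DMSO and TFP controls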
CAL PDZ FP-2 = inhibitors of human CAL PDZ peptide binding; inhibition, % at 24.9 µM; AID 602252; Q9HD26; purified CAL PDZ, TMR-peptide fluorescence polarization, 1 h; 0.92% of 300,000 active;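 active = mean inhibition of at least 30% with at least half of replicates also reaching 30%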;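 note: 0% = DMSO neutral control and 100% = excess unlabeled competitor peptide PRC23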
DENV2 CPE rescue = inhibitors of DENV2 cytopathic effect; DENV2-infected cells, cytopathic effect rescue, plate reader; CPE inhibition, % at 9.99 µM; 1.7% of 350,000 active; AID 651640; in the data active = CPE inhibition above about 20%, passing the limit was not always enough; tested in BHK-21 cells;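 note: 0% = median of neutral control wells and 100% = median of positive control wells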
* = called active by the depositor; ? = inconclusive; . = no result shown.

SMILES	ERAP1 inh	CAL PDZ FP-1	SIRT5 inh	S100A4 MyoIIA	CAL PDZ FP-2	DENV2 CPE rescue
O=C(C[C@H]1C[C@H]2c3cc(NS(=O)(=O)c4ccc(F)cc4)ccc3O[C@H]2[C@H](CO)O1)NCc1ccc(-c2ccccc2)cc1	1.5	.	17.9*	2.4	.	-5.7
Cn1cnc(S(=O)(=O)N[C@@H]2CC[C@H](CC(=O)Nc3ccccc3)O[C@@H]2CO)c1	1.2	.	-6.5	-9.3	.	5.0
Cc1ccccc1C(=O)N1CCN(c2ccc(NC(=O)c3ccccc3[N+](=O)[O-])cc2)CC1	6.6	-1.6	19.2*	-6.3	0.3	10.0
O=S(=O)(c1ccccc1)N1CCN(Cc2ccccc2)CC1	0.0	-0.7	-0.3	1.9	1.1	-1.0
COc1ccc(C(=O)NC(=S)N2CCCc3ccccc32)cc1OC	-0.9	0.5	112.3*	30.1	-0.1	18.5
Cc1noc(C)c1NC(=O)N(C)C[C@H]1Oc2c(NS(=O)(=O)c3ccc(F)cc3)cccc2C(=O)N([C@H](C)CO)C[C@@H]1C	2.3	.	-11.9	-13.0	.	-1.2
COc1ccc(S(=O)(=O)N(C)C[C@@H]2Oc3ccc(NS(=O)(=O)c4ccc(Cl)cc4)cc3C(=O)N([C@@H](C)CO)C[C@@H]2C)cc1	2.5	.	-7.0	1.5	.	4.7
C[C@H](CO)N1C[C@H](C)[C@@H](CN(C)Cc2ccccc2)Oc2ccc(NS(=O)(=O)c3cn(C)cn3)cc2C1=O	1.1	.	7.7	-3.1	.	-8.9
Cc1nc(/C(N)=N/OC(=O)c2ccccc2Cl)c(C(F)(F)F)o1	-0.3	-1.2	-5.0	-1.3	68.4*	-0.1
Cc1ccccc1-c1cc(C(=O)NCc2cccc(Br)c2)nn1CC1CC(c2cccc([N+](=O)[O-])c2)=NO1 (stereo unspecified)	.	-0.8	.	-10.1	1.2	34.0*
CN1CCC(=NNC(=O)COc2ccc(Cl)cc2)CC1	-0.8	0.7	20.8*	-1.6	4.5	13.6
O=C(C[C@@H]1CC[C@H]2[C@@H](COC[C@@H](O)CN2Cc2cccc(C(F)(F)F)c2)O1)NCc1ccncc1	-1.0	.	-1.4	4.1	.	13.8
O=C(C[C@@H]1CC[C@@H]2[C@H](COC[C@H](O)CN2S(=O)(=O)c2ccccc2Cl)O1)N1CCC(Cc2ccccc2)CC1	1.0	.	2.0	?	.	-0.2
COc1ccccc1NC(=O)N1C[C@H]2[C@@H](c3ccccc31)[C@H](CO)N2C(C)=O	2.2	.	9.6	-6.5	.	20.5*
CCCCCOc1ccc(C(=O)Nc2ccc(N3CCOCC3)cc2N2CCOCC2)cc1	5.3	-1.1	5.5	1.5	44.6*	5.1
COc1ccc(CNC(=O)C[C@@H]2C=C[C@H](NC(=O)CN(C)C)[C@H](CO)O2)cc1	0.3	.	0.9	1.2	.	-0.4
Cc1noc(C)c1NC(=O)Nc1ccc2c(c1)C(=O)N([C@H](C)CO)C[C@H](C)[C@@H](CN(C)C(=O)c1ccccc1)OCCCC[C@H](C)O2	-1.1	.	-4.1	9.9	.	0.7
C/C(=N\NC(=O)c1nnn(-c2nonc2N)c1-c1ccccc1)c1cccnc1	1.0	-1.3	-0.5	-3.6	1.2	96.4*
CC(=O)c1ccc(Nc2nc(C(N)C3CCCCC3)cs2)cc1 (stereo unspecified)	3.1	.	-1.0	-13.1	.	4.3
C=CCN(Cc1nc(-c2ccc(OC)cc2)no1)C(=O)c1ccc2c(c1)OCO2	2.0	-3.0	17.4*	-15.8	-4.4	1.8
C[C@@H]1CN([C@@H](C)CO)C(=O)c2cc(NC(=O)C3CCCCC3)ccc2O[C@@H]1CN(C)C(=O)Nc1ccc(F)cc1	-0.5	.	-1.0	-1.6	.	7.1
Cn1cnc(S(=O)(=O)N[C@@H]2C=C[C@H](CC(=O)N3CCN(c4ccccc4)CC3)O[C@@H]2CO)c1	-2.3	.	1.4	3.1	.	93.9*
C[C@H]1CN([C@@H](C)CO)C(=O)CCCn2cc(nn2)CO[C@@H]1CN(C)CC1CCCCC1	-3.7	.	-0.9	18.5	.	0.5
CCOC1=C2CN(S(=O)(=O)c3ccc(C)cc3)[C@H](c3ccc(CC)cc3)C[C@@H]2N(S(=O)(=O)c2ccc(C)cc2)[C@H](c2ccccc2)C1	4.1	.	-1.3	-2.7	.	94.9*
CC(=O)N(c1nc(CCl)cs1)c1cccc(C)c1C	0.7	0.0	-6.0	1.5	12.3	5.0
SMILES	ERAP1 inh	CAL PDZ FP-1	SIRT5 inh	S100A4 MyoIIA	CAL PDZ FP-2	DENV2 CPE rescue
CCCNC(=O)Nc1ccc2c(c1)OC[C@H](C)N(C(=O)c1ccccc1F)C[C@@H](C)[C@@H](OC)CN(C)C2=O	-4.8	.	2.4	34.7	.	2.6
COc1ccc([C@H]2C(C(=O)O)=C[C@@H](C(C)(C)C)N2S(=O)(=O)c2ccccc2)cc1	-1.2	1.6	-1.4	0.3	-3.1	82.9*
Cc1cc(Br)c(NC(=O)COC(=O)CC2CC3CCC2C3)c(Br)c1 (stereo unspecified)	0.9	0.2	18.8*	4.1	2.9	0.1
C[C@H]1CN([C@@H](C)CO)S(=O)(=O)c2ccc(C#Cc3ccc(F)cc3)cc2O[C@@H]1CN(C)S(C)(=O)=O	0.5	.	13.3*	-25.3	.	-1.0
O=C(NCC[C@H]1CC[C@H](NS(=O)(=O)c2ccccc2)[C@@H](CO)O1)c1cc(Cl)cc(Cl)c1	-0.2	.	0.5	75.8*	.	-0.1
COc1cccc(CN2[C@@H](CO)[C@H](c3ccccc3)C23CN(C(=O)C2CCOCC2)C3)c1	-1.0	.	3.5	19.8	.	-5.6
Cc1noc(C)c1NC(=O)N(C)C[C@H]1OCCCC[C@H](C)Oc2ccc(NC(=O)CCC(F)(F)F)cc2C(=O)N([C@@H](C)CO)C[C@@H]1C	0.2	.	-2.2	-1.3	.	-3.7
O=C(c1cccnc1)N1CCCCN2[C@H](C1)[C@@H](c1ccc(C#Cc3ccccc3)cc1)[C@@H]2CO	.	.	.	.	.	1.5
Cc1cccc(Oc2nccc(C(F)(F)F)c2C(=O)Nc2ccc(F)cc2F)c1	.	1.1	-2.1	-2.7	-0.7	32.4*
COCC(=O)N1CC2(CCN(Cc3cncnc3)CC2)c2c(n(C)c3cc(OC)ccc23)[C@H]1CO	.	.	.	.	.	50.1*
CC(=O)NC12CC3CC(C1)CC(C(=O)Nc1cccc(S(=O)(=O)N4CCCCCC4)c1)(C3)C2	-0.3	-1.9	4.2	-2.1	193.7*	1.3
COCC(=O)N(C)C[C@H]1Oc2cc(-c3ccc(C)cc3)ccc2S(=O)(=O)N([C@H](C)CO)C[C@H]1C	-0.2	.	-4.2	1.4	.	1.0
COc1ccc(S(=O)(=O)Nc2ccc3c(c2)C(=O)N([C@H](C)CO)C[C@@H](C)[C@@H](CN(C)Cc2ccc(C(=O)Nc4ccccc4N)cc2)O3)cc1	1.3	.	11.1	10.2	.	-1.6
O=C(c1cccnc1)N1CC[C@@H]2[C@H](CO)Nc3ccc(-c4cccc(F)c4)cc3[C@@H]21	-0.7	.	3.6	1.2	.	.

Assay outcomes (PubChem BioAssay)
